Laboratory results published in ChEMBL document CHEMBL1158773, “Cinnamylphenols from Phyllodium pulchellum” (J Nat Prod, 2005).

Experiments:
HepG2 = assay: Cytotoxicity against human HepG2 cells by MTT assay; format: functional, cell-based
Summary of the method: (§1)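 HepG2 (hepatoma line HA22T) and KB (epidermoid carcinoma, CCRC 60017) cells seeded at (1-1.5) × 10^4/mL and incubated overnight at 37 °C in 5% CO₂. On day 3, MTT (5 mg/mL solution) was added for 4 h, then formazan was dissolved in DMSO and read spectrophotometrically.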

KB = assay: Cytotoxicity against human KB cells by MTT assay; format: functional, cell-based; summary of the method: as §1

Row | Compound | IC50 (HepG2) [µM] | IC50 (KB) [µM]
1 | COc1cc(C/C=C/c2ccc(OC)c(O)c2OC)ccc1O [PULCHELSTYRENE C] | > 100 | 39.8
2 | CC1(C)C=Cc2c(cc(O)c3c(=O)c(O)c(-c4ccc(O)cc4)oc23)O1 [CITRUSINOL] | 43.3 | 42.3
3 | COc1cc(C/C=C\c2ccc(O)c(OC)c2OC)ccc1O [PULCHELSTYRENE B] | > 100 | 55.6
4 | CC1(C)C=Cc2c(cc(O)c3c2O[C@H](c2ccc(O)cc2)[C@@H](O)C3=O)O1 [YUKOVANOL] | > 100 | > 100
5 | COc1c(O)ccc(C=O)c1OC | > 100 | > 100
6 | COc1cc2c(c(OC)c1O)C=CCC21C=CC(=O)C=C1 [PULCHELSTYRENE D] | > 100 | > 100
7 | COc1c(O)ccc(/C=C\Cc2ccc(O)cc2)c1OC [PULCHELSTYRENE A] | > 100 | > 100
